Data as given in ChEMBL document CHEMBL2331168, “Anticonvulsant evaluation of aminoalkanol derivatives of 2- and 4-methylxanthone” (Bioorg Med Chem, 2013).
Activity calls are given as the source filed them.

Experiments:
[1] = Neurotoxicity in ip dosed albino mouse assessed as minimal motor impairment after 1 hr by rotorod test; assay type: toxicity, organism-based; details: in vivo
How it was run: (§1)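 TD50, with 95% confidence intervals, was the ip dose causing neurotoxicity in 50% of male albino mice. Deficit was judged on the rotorod: a 1 in. knurled rod at 6 rpm, where failure to hold on for 1 min in each of three trials counted as deficit. Read at the stated time after dosing.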

Mus musculus [2] = experiment: Protective index, ratio TD50 for albino mouse to ED50 for albino mouse by subcutaneous pentetrazole-induced seizure test after 0.5 hrs; assay type: functional
Mus musculus [3] = experiment: Anticonvulsant activity in ip dosed albino mouse assessed as protection against subcutaneous pentetrazole-induced seizures after 0.5 hrs; assay type: functional
Mus musculus [4] = organism: Mus musculus; experiment: Protective index, ratio TD50 for albino mouse to ED50 for albino mouse by maximal electroshock-induced seizure test after 0.5 hrs; assay type: functional
How it was run: (§2)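 Protective index was calculated as mouse ip TD50 (rotorod) divided by mouse ip MES ED50, both obtained by quantitative dose-response testing at the stated post-dose time.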

Mus musculus [5] = experiment: Anticonvulsant activity in ip dosed albino mouse assessed as protection against maximal electroshock-induced seizures after 0.5 hrs; assay type: functional
How it was run: (§3)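 ED50, with 95% confidence intervals, was the ip dose protecting 50% of mice in the MES test. It was measured at the stated post-dose time in male albino mice given suspensions in 0.5% methylcellulose. MES used 60 Hz, 50 mA, 0.2 s corneal stimulation, and the endpoint was abolition of hindlimb tonic extension.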

Rattus norvegicus [6] = experiment: Anticonvulsant activity in Sprague-Dawley rat assessed as protection against maximal electroshock-induced seizures at 30 mg/kg, po after 1 hr; assay type: functional, organism-based; set-up: dose 30 mg/kg
How it was run: (§4)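 Male Sprague-Dawley rats dosed orally at 30 mg/kg and tested at 0.25, 0.5, 1, 2 and 4 h. Seizures were induced by 60 Hz alternating current at 150 mA for 0.2 s through corneal electrodes, after a drop of 0.9% NaCl in each eye. Protection meant abolition of hindlimb tonic extension. Reported as protected/tested, usually 4 rats per time point.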

Mus musculus [7] = experiment: Neurotoxicity in albino mouse assessed as minimal motor impairment at 100 mg/kg, ip after 4 hrs by rotorod test; assay type: toxicity, organism-based; set-up: dose 100 mg/kg, route intraperitoneal; details: in vivo
How it was run: (§5)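 Male albino mice (Carworth Farms No. 1) were dosed ip with suspensions in 0.5% methylcellulose and put on a 1 in. knurled rod rotating at 6 rpm at set times after dosing. Neurotoxicity meant failure to stay on the rod for at least 1 min in each of three trials. Scored as impaired/tested.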

Mus musculus [8] = experiment: Neurotoxicity in albino mouse assessed as minimal motor impairment at 30 mg/kg, ip after 4 hrs by rotorod test; assay type: toxicity, organism-based; set-up: dose 30 mg/kg, route intraperitoneal; details: in vivo; how it was run: as §5
Mus musculus [9] = experiment: Neurotoxicity in albino mouse assessed as minimal motor impairment at 100 mg/kg, ip after 0.5 hrs by rotorod test; assay type: toxicity, organism-based; set-up: dose 100 mg/kg, route intraperitoneal; details: in vivo; how it was run: as §5
Mus musculus [10] = experiment: Anticonvulsant activity in albino mouse assessed as protection against subcutaneous pentetrazole-induced seizures at 300 mg/kg, ip after 4 hrs; assay type: functional, organism-based; set-up: dose 300 mg/kg
How it was run: (§6)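 Male albino mice (Carworth Farms No. 1) received compound ip in 0.5% methylcellulose, then pentetrazole 85 mg/kg sc in 0.9% NaCl at 0.5 or 4 h. Mice were watched for at least 30 min. Protection meant no threshold seizure, defined as a single clonic spasm lasting at least 5 s. Scored as protected/tested.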

Mus musculus [11] = experiment: Anticonvulsant activity in albino mouse assessed as protection against subcutaneous pentetrazole-induced seizures at 100 mg/kg, ip after 4 hrs; assay type: functional, organism-based; set-up: dose 100 mg/kg; how it was run: as §6
Mus musculus [12] = experiment: Anticonvulsant activity in albino mouse assessed as protection against subcutaneous pentetrazole-induced seizures at 300 mg/kg, ip after 0.5 hrs; assay type: functional, organism-based; set-up: dose 300 mg/kg; how it was run: as §6
Mus musculus [13] = experiment: Anticonvulsant activity in albino mouse assessed as protection against subcutaneous pentetrazole-induced seizures at 30 mg/kg, ip after 4 hrs; assay type: functional, organism-based; set-up: dose 30 mg/kg; how it was run: as §6
Mus musculus [14] = experiment: Anticonvulsant activity in albino mouse assessed as protection against subcutaneous pentetrazole-induced seizures at 100 mg/kg, ip after 0.5 hrs; assay type: functional, organism-based; set-up: dose 100 mg/kg; how it was run: as §6
Mus musculus [15] = experiment: Anticonvulsant activity in albino mouse assessed as protection against subcutaneous pentetrazole-induced seizures at 30 mg/kg, ip after 0.5 hrs; assay type: functional, organism-based; set-up: dose 30 mg/kg; how it was run: as §6
Mus musculus [16] = experiment: Anticonvulsant activity in albino mouse assessed as protection against maximal electroshock-induced seizures at 300 mg/kg, ip after 4 hrs; assay type: functional, organism-based; set-up: dose 300 mg/kg
How it was run: (§7)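 Male albino mice (Carworth Farms No. 1) were given the compound ip as a suspension in 0.5% methylcellulose at 3–300 mg/kg. MES testing was at 0.5 and 4 h, sometimes also at 0.25 and 1 h. Current was 60 Hz, 50 mA, 0.2 s via corneal electrodes, with saline eye drops. Protection meant no hindlimb tonic extension, scored as protected/tested.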

Mus musculus [17] = experiment: Anticonvulsant activity in albino mouse assessed as protection against maximal electroshock-induced seizures at 100 mg/kg, ip after 4 hrs; assay type: functional, organism-based; set-up: dose 100 mg/kg; how it was run: as §7
Mus musculus [18] = experiment: Anticonvulsant activity in albino mouse assessed as protection against maximal electroshock-induced seizures at 30 mg/kg, ip after 4 hrs; assay type: functional, organism-based; set-up: dose 30 mg/kg; how it was run: as §7
Mus musculus [19] = experiment: Anticonvulsant activity in albino mouse assessed as protection against maximal electroshock-induced seizures at 300 mg/kg, ip after 0.5 hrs; assay type: functional, organism-based; set-up: dose 300 mg/kg; how it was run: as §7
Mus musculus [20] = experiment: Anticonvulsant activity in albino mouse assessed as protection against maximal electroshock-induced seizures at 100 mg/kg, ip after 0.5 hrs; assay type: functional, organism-based; set-up: dose 100 mg/kg; how it was run: as §7
Mus musculus [21] = experiment: Anticonvulsant activity in albino mouse assessed as protection against maximal electroshock-induced seizures at 30 mg/kg, ip after 0.5 hrs; assay type: functional, organism-based; set-up: dose 30 mg/kg; how it was run: as §7
Mus musculus [22] = experiment: Neurotoxicity in albino mouse assessed as minimal motor impairment at 30 mg/kg, ip after 0.5 hrs by rotorod test; assay type: toxicity, organism-based; set-up: dose 30 mg/kg, route intraperitoneal; details: in vivo; how it was run: as §5
Rattus norvegicus [23] = experiment: Neurotoxicity in Sprague-Dawley rat assessed as minimal motor impairment at 30 mg/kg, po after 1 hr by rotorod test; details: in vivo
Rattus norvegicus [24] = experiment: Neurotoxicity in Sprague-Dawley rat assessed as minimal motor impairment at 30 mg/kg, po after 4 hrs by rotorod test; details: in vivo
Rattus norvegicus [25] = experiment: Neurotoxicity in Sprague-Dawley rat assessed as minimal motor impairment at 30 mg/kg, po after 2 hrs by rotorod test; details: in vivo
Rattus norvegicus [26] = experiment: Neurotoxicity in Sprague-Dawley rat assessed as minimal motor impairment at 30 mg/kg, po after 0.5 hrs by rotorod test; details: in vivo
Rattus norvegicus [27] = experiment: Neurotoxicity in Sprague-Dawley rat assessed as minimal motor impairment at 30 mg/kg, po after 0.25 hrs by rotorod test; details: in vivo
Rattus norvegicus [28] = experiment: Anticonvulsant activity in Sprague-Dawley rat assessed as protection against maximal electroshock-induced seizures at 30 mg/kg, po after 4 hrs; assay type: functional, organism-based; set-up: dose 30 mg/kg; how it was run: as §4
Rattus norvegicus [29] = experiment: Anticonvulsant activity in Sprague-Dawley rat assessed as protection against maximal electroshock-induced seizures at 30 mg/kg, po after 2 hrs; assay type: functional, organism-based; set-up: dose 30 mg/kg; how it was run: as §4
Rattus norvegicus [30] = experiment: Anticonvulsant activity in Sprague-Dawley rat assessed as protection against maximal electroshock-induced seizures at 30 mg/kg, po after 0.5 hrs; assay type: functional, organism-based; set-up: dose 30 mg/kg; how it was run: as §4
Rattus norvegicus [31] = experiment: Anticonvulsant activity in Sprague-Dawley rat assessed as protection against maximal electroshock-induced seizures at 30 mg/kg, po after 0.25 hrs; assay type: functional, organism-based; set-up: dose 30 mg/kg; how it was run: as §4
Mus musculus [32] = experiment: Neurotoxicity in albino mouse assessed as minimal motor impairment at 300 mg/kg, ip after 4 hrs by rotorod test; assay type: toxicity, organism-based; set-up: dose 300 mg/kg, route intraperitoneal; details: in vivo; how it was run: as §5
Mus musculus [33] = experiment: Neurotoxicity in albino mouse assessed as minimal motor impairment at 300 mg/kg, ip after 0.5 hrs by rotorod test; assay type: toxicity, organism-based; set-up: dose 300 mg/kg, route intraperitoneal; details: in vivo; how it was run: as §5
[34] = Neurotoxicity in ip dosed albino mouse assessed as minimal motor impairment after 2 hrs by rotorod test; assay type: toxicity, organism-based; details: in vivo; how it was run: as §1
Mus musculus [35] = experiment: Protective index, ratio TD50 for albino mouse to ED50 for albino mouse by subcutaneous pentetrazole-induced seizure test after 2 hrs; assay type: functional
Mus musculus [36] = experiment: Anticonvulsant activity in ip dosed albino mouse assessed as protection against subcutaneous pentetrazole-induced seizures after 2 hrs; assay type: functional
Mus musculus [37] = organism: Mus musculus; experiment: Protective index, ratio TD50 for albino mouse to ED50 for albino mouse by maximal electroshock-induced seizure test after 1 hr; assay type: functional; how it was run: as §2
Mus musculus [38] = experiment: Anticonvulsant activity in ip dosed albino mouse assessed as protection against maximal electroshock-induced seizures after 1 hr; assay type: functional; how it was run: as §3

Compound	Activity (Rattus norvegicus [6])	Activity (Mus musculus [7])	Activity (Mus musculus [8])	Activity (Mus musculus [9])	Activity (Mus musculus [10])	Activity (Mus musculus [11])	Activity (Mus musculus [12])	Activity (Mus musculus [13])	Activity (Mus musculus [14])	Activity (Mus musculus [15])	Activity (Mus musculus [17])	Activity (Mus musculus [18])	Activity (Mus musculus [19])	Activity (Mus musculus [21])	Activity (Mus musculus [22])	Activity (Rattus norvegicus [23])	Activity (Rattus norvegicus [24])	Activity (Rattus norvegicus [25])	Activity (Rattus norvegicus [26])	Activity (Rattus norvegicus [27])	also measured
CCC(CO)NCc1ccc2oc3cc(OC)ccc3c(=O)c2c1 (racemic)	inactive	Non-toxic	Non-toxic	Non-toxic	inactive	inactive	inactive	inactive	inactive	inactive	inactive	inactive	Active	inactive	Non-toxic	Non-toxic	Non-toxic	Non-toxic	Non-toxic	Non-toxic	TD50 at 1 h [1]: 213 mg/kg; Ratio TD50/ED50 (Mus musculus [2]): <0.43; ED50 (Mus musculus [3]): > 500 mg/kg; Ratio TD50/ED50 (Mus musculus [4]): 2.66; ED50 (Mus musculus [5]): 80 mg/kg; Activity (Mus musculus [16]): Active; Activity (Mus musculus [20]): Active
CCC(CO)NCc1cccc2c(=O)c3ccc(OC)cc3oc12 (racemic)	inactive	Non-toxic	Non-toxic	Toxic	–	inactive	–	inactive	inactive	inactive	inactive	inactive	Active	inactive	Non-toxic	Non-toxic	Non-toxic	Non-toxic	Non-toxic	Non-toxic	Activity (Rattus norvegicus [28]): inactive; Activity (Rattus norvegicus [29]): inactive; Activity (Rattus norvegicus [30]): inactive; Activity (Rattus norvegicus [31]): inactive; Activity (Mus musculus [32]): Toxic; Activity (Mus musculus [33]): Toxic; Activity (Mus musculus [20]): Active
C[C@@H](CO)NCc1ccc2oc3ccc(Cl)cc3c(=O)c2c1	inactive	Non-toxic	Non-toxic	Non-toxic	inactive	inactive	inactive	inactive	inactive	inactive	Active	inactive	inactive	inactive	Non-toxic	Non-toxic	Non-toxic	Non-toxic	Non-toxic	Non-toxic	TD50 at 2 h [34]: 313 mg/kg; Ratio TD50/ED50 (Mus musculus [35]): <0.84; ED50 (Mus musculus [36]): > 375 mg/kg; Ratio TD50/ED50 (Mus musculus [37]): 3.93; ED50 (Mus musculus [38]): 79.7 mg/kg; Activity (Rattus norvegicus [28]): inactive; Activity (Rattus norvegicus [29]): inactive; Activity (Mus musculus [32]): Non-toxic; Activity (Mus musculus [33]): Non-toxic; Activity (Mus musculus [16]): Active
